ChEMBL document CHEMBL3351544, “Discovery of (S)-1-(1-(Imidazo[1,2-a]pyridin-6-yl)ethyl)-6-(1-methyl-1H-pyrazol-4-yl)-1H-[1,2,3]triazolo[4,5-b]pyrazine (volitinib) as a highly potent and selective mesenchymal-epithelial transition factor (c-Met) inhibitor in clinical development for treatment of cancer” (J Med Chem, 2014)
Values after ≈ are worked out from the molar mass of the structure shown.

Legend:
[1] = biological target: T1, Hepatocyte growth factor receptor (Homo sapiens, UniProt P08581); assay: Inhibition of c-Met (unknown origin) using Poly E4Y substrate and ATP incubated for 45 mins by fluorescence polarization assay
[2] = biological target: T1, Hepatocyte growth factor receptor; assay: Inhibition of c-Met autophosphorylation in human NCI-H441 cells for 1 hr by ELISA; type: cell-based
NCI-H441 = assay: Antiproliferative activity against human NCI-H441 cells assessed as HGF-induced proliferation after 72 hrs by MTT assay; conditions: NCI-H441, 72 h
[3] = Metabolic stability in mouse liver microsomes assessed as compound remaining at 1 uM after 30 mins; type: ADME; conditions: read-out: Stability
How it was run: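 Compound at 1 µM incubated in duplicate with mouse liver microsomes (0.5 mg/mL). Final 3 mM MgCl2 and 1 mM EDTA, NADPH-regenerating system in 50 mM potassium phosphate, pH 7.4. Incubated at 37 °C for 0 and 30 min, DMSO at most 0.1%. Quenched with cold acetonitrile containing internal standard, centrifuged, supernatant analysed. Reported as % parent remaining.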

[4] = Solubility of the compound in aqueous buffer at pH 7.4 by HPLC method; type: physicochemical
How it was run: (§1)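 Excess solid shaken 48 h at 20 °C in pH 1.2 KCl/HCl buffer or pH 7.4 sodium phosphate buffer. Centrifuged 10 min at 4000 rpm, supernatant diluted in mobile phase and quantified by HPLC.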

[5] = Solubility of the compound in aqueous buffer at pH 1.2 by HPLC method; type: physicochemical; how it was run: as §1
[6] = Plasma clearance in ICR mouse at 2.5 mg/kg, iv; type: ADME, organism-based; design: dose 2.5 mg/kg, route intravenous
How it was run: (§2)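 Male ICR mice, n=3, given 2.5 mg/kg iv in saline containing 10% Solutol HS 15, 10% ethanol and 0.25% DMSO. Blood sampled at staggered times from 5 min to 24 h. Plasma concentrations measured by LC/MS/MS. Parameters derived from the iv dosing.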

[7] = Apparent volume of distribution in ICR mouse at 2.5 mg/kg, iv; type: ADME, organism-based; design: dose 2.5 mg/kg, route intravenous; conditions: in vivo, read-out: Vz; how it was run: as §2
[8] = Half life in ICR mouse at 14.1 mg/kg, po; type: ADME, organism-based; design: dose 14.1 mg/kg, route oral; conditions: in vivo
How it was run: (§3)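 Male ICR mice, n=3. Oral dose 14.1 mg/kg as a suspension in 0.5% CMC acidified with HCl to pH 2.1. Paired iv arm at 2.5 mg/kg in saline with 10% Solutol HS 15, 10% ethanol and 0.25% DMSO. Staggered blood sampling between 5 min and 24 h post-dose. Plasma levels measured by LC/MS/MS.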

[9] = Cmax in ICR mouse at 14.1 mg/kg, po; type: ADME, organism-based; design: dose 14.1 mg/kg, route oral; conditions: in vivo; how it was run: as §3
[10] = AUC (0 to 8 hrs) in ICR mouse at 14.1 mg/kg, po; type: ADME, organism-based; design: time < 8 hr, dose 14.1 mg/kg, route oral; conditions: plasma; how it was run: as §3
[11] = Oral bioavailability in ICR mouse at 14.1 mg/kg; type: ADME, organism-based; conditions: in vivo; how it was run: as §3
[12] = Antitumor activity against human U87MG cells xenografted in mouse model assessed as tumor growth inhibition at 1 mg/kg, po once daily up to 21 days; type: functional, U-87MG ATCC; conditions: U-87 MG, 504 h, read-out: TGI
How it was run: (§4)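 Female athymic nude mice, 6-8 weeks old, inoculated in the flank with 3×10^6 U87MG glioma cells. Randomised once tumours reached 200 mm3. Dosed orally once daily for 21 days in 0.5% CMC-Na, pH 2.1, against vehicle controls. Tumour size measured 2-3 times weekly; volume = L×W²/2. %TGI from change in mean volume, first to last treatment day. Body weight recorded.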

[13] = Antitumor activity against human U87MG cells xenografted in mouse model assessed as tumor growth inhibition at 2.5 mg/kg, po once daily up to 21 days; type: functional, U-87MG ATCC; conditions: U-87 MG, 504 h, read-out: TGI; how it was run: as §4
[14] = Antitumor activity against human U87MG cells xenografted in mouse model assessed as tumor growth inhibition at 10 mg/kg, po once daily up to 21 days; type: functional, U-87MG ATCC; conditions: U-87 MG, 504 h, read-out: TGI; how it was run: as §4
[15] = Metabolic stability in human liver S9 fraction assessed as compound remaining in presence of NADPH at 1 mg/mL after 60 mins by LC-MS/PDA analysis; type: ADME, subcellular; conditions: read-out: Stability
How it was run: (§5)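 Compound incubated at 37 °C for 0 and 60 min with human liver S9 (1 mg/ml). Buffer was 50 mM potassium phosphate, pH 7.4, with 3 mM MgCl2 and 1 mM EDTA, with or without an NADPH-regenerating system. Stopped with ice-cold acetonitrile, supernatant dried and reconstituted in 50% methanol. Analysed by LC-MSn/PDA; relative amounts estimated from UV peak intensity at 348 nm.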

[16] = Metabolic stability in human liver S9 fraction assessed as compound remaining in absence of NADPH at 1 mg/mL after 60 mins by LC-MS/PDA analysis; type: ADME; conditions: read-out: Stability; how it was run: as §5
Mus musculus [17] = assay: Inhibition of c-Met autophosphorylation in mouse xenografted with human NCI-H441 cells at 3 mg/kg, po administered as single doss after 6 hrs by ELISA method; type: functional; conditions: NCI-H441, 6 h
How it was run: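 Female athymic mice, 6-8 weeks old, n=4, co-implanted subcutaneously with 2×10^6 NCI-H441 cells and 1×10^6 HGF-secreting MRC-5 cells. At 300 mm3, about two weeks, given a single 3 mg/kg oral dose in 0.5% CMC, pH 2.1. Tumours harvested at 6 h and homogenised in lysis buffer with phosphatase and protease inhibitors. Phospho-Met and total Met measured by ELISA, compared with vehicle.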

U-87MG ATCC = assay: Antitumor activity against human U87MG cells xenografted in mouse model assessed as tumor growth inhibition at 1 to 10 mg/kg, po once daily up to 21 days; type: functional, organism-based
How it was run: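 Female athymic nude mice (6-8 weeks) inoculated in the flank with U87MG glioma cells (3×10^6/mouse). At 200 mm3 tumours, randomized to vehicle or treatment. Oral dosing once daily at 1.0, 2.5 and 10.0 mg/kg in 0.5% CMC-Na, pH 2.1, for 21 days. Tumour size measured 2-3 times weekly, TV=(L×W²)/2. %TGI from mean volume change from first to last treatment day versus vehicle.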

Mus musculus [18] = assay: Toxicity in human U87MG cells xenografted mouse model assessed as body weight loss at 1 to 10 mg/kg, po once daily up to 21 days; type: organism-based, U-87MG ATCC; design: dose 1-10 mg/kg, route oral; conditions: in vivo, 504 h; how it was run: as §4

## Cn1cc(-c2cnc3nnn(Cc4ccc5ncccc5c4)c3c2)cn1
[1]
  IC50: > 1000 nM

## C[C@H](c1ccc2nccn2c1)n1nnc2ncc(-c3cnn(C)c3)nc21
[1]
  IC50: 32 nM
[2]
  IC50: 32 nM
NCI-H441
  IC50: 113 nM

## C[C@@H](c1ccn2nccc2c1)n1nnc2ncc(-c3cnn(CCO)c3)nc21
NCI-H441
  IC50: 16 nM

## Fc1ccc(-c2cnc3nnn(Cc4ccc5nccn5c4)c3n2)cc1
NCI-H441
  IC50: 116 nM

## Cn1cc(-c2cnc3nnn(Cc4ccc5ncnn5c4)c3n2)cn1
NCI-H441
  IC50: 425 nM

## Cn1cc(-c2cnc3nnn(Cc4ccn5nccc5c4)c3n2)cn1
NCI-H441
  IC50: 183 nM
[3]
  remaining at 0.5 h, 1 µM: 36.7%

## OCCn1cc(-c2cnc3nnn(Cc4c[nH]c5ncccc45)c3n2)cn1
NCI-H441
  IC50: 25 nM
[3]
  remaining at 0.5 h, 1 µM: 82.6%

## N#Cc1ccc(-c2cnc3nnn(Cc4ccc5nccn5c4)c3n2)cn1
NCI-H441
  IC50: 203 nM

## OCCn1cc(-c2cnc3nnn(Cc4ccc5nccn5c4)c3n2)cn1
NCI-H441
  IC50: 184 nM

## FC(F)(F)Cn1cc(-c2cnc3nnn(Cc4n[nH]c5ncccc45)c3n2)cn1
NCI-H441
  IC50: 70 nM
[3]
  remaining at 0.5 h, 1 µM: 83%

## OCCn1cc(-c2cnc3nnn(Cc4n[nH]c5ncccc45)c3n2)cn1
NCI-H441
  IC50: 287 nM

## C[C@@H](c1ccc2nccn2c1)n1nnc2nc(O)c(-c3cnn(C)c3)nc21
[4]
  solubility: 0.02 mg/mL (≈ 0.0553 mM)
[5]
  solubility: 20.9 mg/mL (≈ 57.8 mM)

## FC(F)(F)Cn1cc(-c2cnc3nnn(Cc4ccc5nccn5c4)c3n2)cn1
NCI-H441
  IC50: 104 nM

## FC(F)(F)Cn1cc(-c2cnc3nnn(Cc4ccn5nccc5c4)c3n2)cn1
NCI-H441
  IC50: 77 nM
[3]
  remaining at 0.5 h, 1 µM: 63.6%

## N#Cc1ccc(-c2cnc3nnn(Cc4n[nH]c5ncccc45)c3n2)cn1
NCI-H441
  IC50: 172 nM

## OCCn1cc(-c2cnc3nnn(Cc4ccn5nccc5c4)c3n2)cn1
NCI-H441
  IC50: 66 nM
[3]
  remaining at 0.5 h, 1 µM: 93.3%
[6]
  clearance: 21.5 mL/min/kg
[7]
  Vd: 2.4 L/kg
[8]
  half-life: 3.7 h
[9]
  Cmax: 1920 ng/mL
[10]
  AUC(0-t) at 8 h: 7000 ng·h/mL
[11]
  bioavailability: 90.8%

## C[C@@H](c1ccc2nccn2c1)n1nnc2ncc(-c3cnn(C)c3)nc21 [SAVOLITINIB]
[1]
  IC50: 5 nM
[2]
  IC50: 3 nM
NCI-H441
  IC50: 6 nM
[6]
  clearance: 11 mL/min/kg
[7]
  Vd: 1.2 L/kg
[8]
  half-life: 1.7 h
[9]
  Cmax: 4950 ng/mL
[10]
  AUC(0-t) at 8 h: 5590 ng·h/mL
[11]
  bioavailability: 27.2%
[12]
  inhibition in vivo at 1 mg/kg: 52.8%
[13]
  inhibition in vivo at 2.5 mg/kg: 76.6%
[14]
  inhibition in vivo at 10 mg/kg: 92.8%
[4]
  solubility: 0.02 mg/mL (≈ 0.0579 mM)
[5]
  solubility: 31.8 mg/mL (≈ 92.1 mM)
[15]
  remaining at 1 h: 99.1%
[16]
  remaining at 1 h: 99.7%
Mus musculus [17]
  inhibition in vivo at 3 mg/kg: 84.7%
U-87MG ATCC
  TGI: Dose-dependent effect
Mus musculus [18]
  Activity: Non-toxic

## Cn1cc(-c2cnc3nnn(Cc4ccc5nccn5c4)c3n2)cn1
NCI-H441
  IC50: 73 nM
[3]
  remaining at 0.5 h, 1 µM: 70.8%
[6]
  clearance: 71.3 mL/min/kg
[7]
  Vd: 5.4 L/kg
[8]
  half-life: 1.3 h
[9]
  Cmax: 1380 ng/mL
[10]
  AUC(0-t) at 8 h: 1070 ng·h/mL
[11]
  bioavailability: 46%

## Cn1cc(-c2cnc3nnn(Cc4n[nH]c5ncccc45)c3n2)cn1
NCI-H441
  IC50: 66 nM
[3]
  remaining at 0.5 h, 1 µM: 102%

## Cn1cc(-c2cnc3nnn(Cc4cc5[nH]ncc5s4)c3n2)cn1
NCI-H441
  IC50: 178 nM
[3]
  remaining at 0.5 h, 1 µM: 19.4%

## Cn1cc(-c2cnc3nnn(Cc4cc5cnccc5s4)c3n2)cn1
NCI-H441
  IC50: 177 nM
[3]
  remaining at 0.5 h, 1 µM: 23.5%

## C[C@H](c1ccn2nccc2c1)n1nnc2ncc(-c3cnn(CCO)c3)nc21
NCI-H441
  IC50: 165 nM

## Cn1cc(-c2cnc3nnn(Cc4ccc5nccn5n4)c3n2)cn1
NCI-H441
  IC50: 443 nM
